Legend:
Assay type in all cases: toxicity, cell-based
[1] = test system: HEK-293T; test: Multiplex assay against HEK293T; conditions: human;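 as to Population Tubulin-Different-Phenotype (%): share of the cells with healthy nuclei that show this phenotype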
Procedure, shortened: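 Cells were classed with CellPathfinder machine-learning gating, first as Hoechst high-intensity objects or normal cells, then (normal cells) as healthy, pyknosed or fragmented nuclei, and finally (pyknosed cells) as mitotic or apoptotic. Staining of live cells at seeding used Hoechst33342, BioTracker Green Microtubule Cytoskeleton Dye, MitoTracker Red and Annexin V Alexa Fluor 680, with imaging on a CQ1 microscope at 37°C and 5% CO2 after compound addition. Tubulin, mitochondrial-mass and membrane-permeability phenotypes are per cents of healthy-nucleus cells.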

[2] = test system: HEK-293T; test: Incucyte cell viability with HEK293T; conditions: human, 10 µM, compound concentration 10 uM; also: filed as whole numbers so only -1 and 0 and 1 occur
[3] = test system: Fibroblast; test: Incucyte cell viability with human fibroblast; conditions: 10 µM, compound concentration 10 uM; also: filed as whole numbers so only -1 and 0 and 1 occur
[4] = 12 h, 1 µM, compound concentration 1 uM, replicate 1
[5] = 12 h, 1 µM, compound concentration 1 uM, replicate 2
[6] = 12 h, 10 µM, compound concentration 10 uM, replicate 1
[7] = 12 h, 10 µM, compound concentration 10 uM, replicate 2
[8] = 24 h, 1 µM, compound concentration 1 uM, replicate 1
[9] = 24 h, 1 µM, compound concentration 1 uM, replicate 2
[10] = 24 h, 10 µM, compound concentration 10 uM, replicate 1
[11] = 24 h, 10 µM, compound concentration 10 uM, replicate 2
[12] = 6 h, replicate number 1, timepoint 6 hours
[13] = 12 h, replicate number 1, timepoint 12 hours
[14] = 18 h, replicate number 1, timepoint 18 hours
[15] = 24 h, replicate number 1, timepoint 24 hours

In the case of CC(C)(C)c1cnc(CSc2cnc(NC(=O)C3CCNCC3)s2)o1 [BMS-387032], the “Population Apoptotic (%)” value [1, 4] is reported as 25%, the “Population Fragmented Nuclei (%)” value [1, 4] is reported as 21% and the “Population Healthy Nuclei (%)” value [1, 4] is reported as 51%. For the same molecule, the “Population Hoechst High Intensity Objects (%)” value [1, 4] was 19%, the “Population Membrane Permeable-Phenotype (%)” value [1, 4] was 3% and the “Population Mitochondria Different-Phenotype (%)” value [1, 4] was 8%. For the same molecule, the “Population Mitotic Cells (%)” value [1, 4] was 74%, the “Population Normal (%)” value [1, 4] was 80% and the “Population Pyknosed Nuclei (%)” value [1, 4] was 27%. For the same molecule, the “Population Tubulin-Different-Phenotype (%)” value [1, 4] was 4%, the “Total Cell Count” value [1, 4] was 507 and the “Population Apoptotic (%)” value [1, 5] was 21%. The “Population Fragmented Nuclei (%)” value [1, 5] was 4%, the “Population Healthy Nuclei (%)” value [1, 5] was 85% and the “Population Hoechst High Intensity Objects (%)” value [1, 5] was 4%. The “Population Membrane Permeable-Phenotype (%)” value [1, 5] was 1%, the “Population Mitochondria Different-Phenotype (%)” value [1, 5] was 25% and the “Population Mitotic Cells (%)” value [1, 5] was 78%. For the same molecule, the “Population Normal (%)” value [1, 5] was 95%, the “Population Pyknosed Nuclei (%)” value [1, 5] was 10% and the “Population Tubulin-Different-Phenotype (%)” value [1, 5] was 13%. For the same molecule, the “Total Cell Count” value [1, 5] was 981, the “Population Apoptotic (%)” value [1, 6] was 23% and the “Population Fragmented Nuclei (%)” value [1, 6] was 15%. The “Population Healthy Nuclei (%)” value [1, 6] was 51%, the “Population Hoechst High Intensity Objects (%)” value [1, 6] was 21% and the “Population Membrane Permeable-Phenotype (%)” value [1, 6] was 4%. For the same molecule, the “Population Mitochondria Different-Phenotype (%)” value [1, 6] was 17%, the “Population Mitotic Cells (%)” value [1, 6] was 76% and the “Population Normal (%)” value [1, 6] was 78%. For the same molecule, the “Population Pyknosed Nuclei (%)” value [1, 6] was 33%, the “Population Tubulin-Different-Phenotype (%)” value [1, 6] was 27% and the “Total Cell Count” value [1, 6] was 549. The “Population Apoptotic (%)” value [1, 7] was 24%, the “Population Fragmented Nuclei (%)” value [1, 7] was 2% and the “Population Healthy Nuclei (%)” value [1, 7] was 86%. The “Population Hoechst High Intensity Objects (%)” value [1, 7] was 10%, the “Population Membrane Permeable-Phenotype (%)” value [1, 7] was 1% and the “Population Mitochondria Different-Phenotype (%)” value [1, 7] was 42%. The “Population Mitotic Cells (%)” value [1, 7] was 75%, the “Population Normal (%)” value [1, 7] was 90% and the “Population Pyknosed Nuclei (%)” value [1, 7] was 10%. For the same molecule, the “Population Tubulin-Different-Phenotype (%)” value [1, 7] was 58%, the “Total Cell Count” value [1, 7] was 880 and the “Population Apoptotic (%)” value [1, 8] was 27%. For the same molecule, the “Population Fragmented Nuclei (%)” value [1, 8] was 21%, the “Population Healthy Nuclei (%)” value [1, 8] was 53% and the “Population Hoechst High Intensity Objects (%)” value [1, 8] was 20%. The “Population Membrane Permeable-Phenotype (%)” value [1, 8] was 6%, the “Population Mitochondria Different-Phenotype (%)” value [1, 8] was 9% and the “Population Mitotic Cells (%)” value [1, 8] was 72%. The “Population Normal (%)” value [1, 8] was 79%, the “Population Pyknosed Nuclei (%)” value [1, 8] was 24% and the “Population Tubulin-Different-Phenotype (%)” value [1, 8] was 9%. The “Total Cell Count” value [1, 8] was 451, the “Population Apoptotic (%)” value [1, 9] was 22% and the “Population Fragmented Nuclei (%)” value [1, 9] was 6%. For the same molecule, the “Population Healthy Nuclei (%)” value [1, 9] was 87%, the “Population Hoechst High Intensity Objects (%)” value [1, 9] was 8% and the “Population Membrane Permeable-Phenotype (%)” value [1, 9] was 1%. The “Population Mitochondria Different-Phenotype (%)” value [1, 9] was 22%, the “Population Mitotic Cells (%)” value [1, 9] was 77% and the “Population Normal (%)” value [1, 9] was 91%. The “Population Pyknosed Nuclei (%)” value [1, 9] was 5%, the “Population Tubulin-Different-Phenotype (%)” value [1, 9] was 17% and the “Total Cell Count” value [1, 9] was 934. For the same molecule, the “Population Apoptotic (%)” value [1, 10] was 27%, the “Population Fragmented Nuclei (%)” value [1, 10] was 16% and the “Population Healthy Nuclei (%)” value [1, 10] was 45%. For the same molecule, the “Population Hoechst High Intensity Objects (%)” value [1, 10] was 23%, the “Population Membrane Permeable-Phenotype (%)” value [1, 10] was 1% and the “Population Mitochondria Different-Phenotype (%)” value [1, 10] was 34%. The “Population Mitotic Cells (%)” value [1, 10] was 72%, the “Population Normal (%)” value [1, 10] was 76% and the “Population Pyknosed Nuclei (%)” value [1, 10] was 38%. For the same molecule, the “Population Tubulin-Different-Phenotype (%)” value [1, 10] was 30%, the “Total Cell Count” value [1, 10] was 494 and the “Population Apoptotic (%)” value [1, 11] was 31%. For the same molecule, the “Population Fragmented Nuclei (%)” value [1, 11] was 3%, the “Population Healthy Nuclei (%)” value [1, 11] was 83% and the “Population Hoechst High Intensity Objects (%)” value [1, 11] was 14%. For the same molecule, the “Population Membrane Permeable-Phenotype (%)” value [1, 11] was 0%, the “Population Mitochondria Different-Phenotype (%)” value [1, 11] was 54% and the “Population Mitotic Cells (%)” value [1, 11] was 68%. The “Population Normal (%)” value [1, 11] was 85%, the “Population Pyknosed Nuclei (%)” value [1, 11] was 13% and the “Population Tubulin-Different-Phenotype (%)” value [1, 11] was 61%. For the same molecule, the “Total Cell Count” value [1, 11] was 828, the “Growth Rate” value [2, 12] was 0 and the “Growth Rate” value [2, 13] was 0. For the same molecule, the “Growth Rate” value [2, 14] was 0, the “Growth Rate” value [2, 15] was 0 and the “Growth Rate” value ([3]; 0 h, replicate number 1, timepoint 0 hours) was 0. For the same molecule, the “Growth Rate” value [3, 12] was 0, the “Growth Rate” value [3, 13] was 0 and the “Growth Rate” value [3, 14] was 0. The “Growth Rate” value [3, 15] was 0.
